The source of these data is ChEMBL document CHEMBL2034814, “Synthesis and evaluation of γ-lactam analogs of PGE₂ as EP4 and EP2/EP4 agonists” (Bioorg Med Chem, 2012).

In assay [1] the target is Prostaglandin E2 receptor EP4 subtype (Rattus norvegicus, UniProt P43114). The assay can be described thus: Agonist activity at rat EP4 receptor expressed in CHO cells assessed as cAMP production after 10 mins by radioimmunoassay. Format: functional, cell-based.
Assay [2] addresses T1, Prostaglandin E2 receptor EP1 subtype (Mus musculus, UniProt P35375).
T1 sequence (P35375 whole entry): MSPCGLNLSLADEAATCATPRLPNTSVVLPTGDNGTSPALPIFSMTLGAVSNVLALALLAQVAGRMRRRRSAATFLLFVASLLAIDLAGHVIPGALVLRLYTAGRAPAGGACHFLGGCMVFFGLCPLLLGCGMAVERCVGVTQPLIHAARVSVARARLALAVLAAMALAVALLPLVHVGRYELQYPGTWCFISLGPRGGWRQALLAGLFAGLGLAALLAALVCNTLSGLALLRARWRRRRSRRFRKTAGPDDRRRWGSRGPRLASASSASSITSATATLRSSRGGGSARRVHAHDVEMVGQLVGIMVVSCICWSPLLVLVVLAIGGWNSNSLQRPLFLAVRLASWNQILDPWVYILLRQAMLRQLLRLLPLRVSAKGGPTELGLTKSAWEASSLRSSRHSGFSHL
The assay can be described thus: Displacement of [3H]PGE2 from mouse EP1 receptor expressed in CHO cells after 20 mins by scintillation counting. Type of assay: cell-based.

For assay [3], the target named is T2, Prostaglandin E2 receptor EP3 subtype (Mus musculus, UniProt P30557).
T2 sequence (P30557 whole entry): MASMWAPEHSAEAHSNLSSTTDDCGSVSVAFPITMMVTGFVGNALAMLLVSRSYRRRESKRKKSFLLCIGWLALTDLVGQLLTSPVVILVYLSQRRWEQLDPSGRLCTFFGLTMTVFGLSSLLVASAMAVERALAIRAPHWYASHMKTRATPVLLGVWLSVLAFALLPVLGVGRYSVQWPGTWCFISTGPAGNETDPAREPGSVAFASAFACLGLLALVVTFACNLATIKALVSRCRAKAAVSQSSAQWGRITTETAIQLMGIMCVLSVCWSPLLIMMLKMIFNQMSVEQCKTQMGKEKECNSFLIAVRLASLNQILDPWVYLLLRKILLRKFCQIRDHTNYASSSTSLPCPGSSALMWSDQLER
Briefly: Displacement of [3H]PGE2 from mouse EP3 receptor expressed in CHO cells after 60 mins by scintillation counting. Type of assay: cell-based. Background: Loss of bound radioactivity is the signal in a displacement assay; it reports binding, not function.

In assay [4] the target is Prostaglandin E2 receptor EP2 subtype (Mus musculus, UniProt Q62053). The assay can be described thus: Displacement of [3H]PGE2 from mouse EP2 receptor expressed in CHO cells after 60 mins by scintillation counting. Format: cell-based.
Assay [5] has as its target Prostaglandin E2 receptor EP4 subtype (Mus musculus, UniProt P32240). The assay can be described thus: Displacement of [3H]PGE2 from mouse EP4 receptor expressed in CHO cells after 60 mins by scintillation counting. Format: cell-based.
For assay [6], the target named is Prostaglandin E2 receptor EP2 subtype (Rattus norvegicus, UniProt Q62928). Briefly: Agonist activity at rat EP2 receptor expressed in CHO cells assessed as cAMP production after 10 mins by radioimmunoassay. Type of assay: functional, cell-based. The method in brief:
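CHO cells expressing rat EP2 receptor, seeded 1 × 10^5 cells/well and grown 2 days; washed, incubated 10 min at 37 °C in MEM with 2 µM diclofenac, then preincubated 10 min in assay medium with 1% BSA. Compound added, 10 min at 37 °C, stopped with ice-cold 10% trichloroacetic acid; cAMP measured by radioimmunoassay.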
Background: cAMP levels reflect the balance of adenylyl cyclase and phosphodiesterase activity.

Where only a bound is given, the exact number is not on record here.

Prostaglandin E2 receptor EP4 subtype (Mus musculus, UniProt P32240), sequence (P32240 whole entry): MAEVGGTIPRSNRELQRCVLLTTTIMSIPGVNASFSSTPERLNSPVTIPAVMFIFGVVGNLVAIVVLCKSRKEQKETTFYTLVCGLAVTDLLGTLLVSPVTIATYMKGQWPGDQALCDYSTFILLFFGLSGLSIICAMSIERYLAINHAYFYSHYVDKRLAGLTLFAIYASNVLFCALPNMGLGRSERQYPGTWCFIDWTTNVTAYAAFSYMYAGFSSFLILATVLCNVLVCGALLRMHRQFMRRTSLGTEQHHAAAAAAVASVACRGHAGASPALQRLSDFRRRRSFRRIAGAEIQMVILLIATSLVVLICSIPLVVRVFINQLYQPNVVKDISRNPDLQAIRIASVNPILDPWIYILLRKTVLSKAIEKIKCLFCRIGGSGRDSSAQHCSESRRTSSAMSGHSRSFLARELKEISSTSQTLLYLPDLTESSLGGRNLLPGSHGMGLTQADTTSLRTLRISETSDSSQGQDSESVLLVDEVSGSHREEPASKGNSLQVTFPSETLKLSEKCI
Prostaglandin E2 receptor EP4 subtype (Rattus norvegicus, UniProt P43114), sequence (P43114 whole entry): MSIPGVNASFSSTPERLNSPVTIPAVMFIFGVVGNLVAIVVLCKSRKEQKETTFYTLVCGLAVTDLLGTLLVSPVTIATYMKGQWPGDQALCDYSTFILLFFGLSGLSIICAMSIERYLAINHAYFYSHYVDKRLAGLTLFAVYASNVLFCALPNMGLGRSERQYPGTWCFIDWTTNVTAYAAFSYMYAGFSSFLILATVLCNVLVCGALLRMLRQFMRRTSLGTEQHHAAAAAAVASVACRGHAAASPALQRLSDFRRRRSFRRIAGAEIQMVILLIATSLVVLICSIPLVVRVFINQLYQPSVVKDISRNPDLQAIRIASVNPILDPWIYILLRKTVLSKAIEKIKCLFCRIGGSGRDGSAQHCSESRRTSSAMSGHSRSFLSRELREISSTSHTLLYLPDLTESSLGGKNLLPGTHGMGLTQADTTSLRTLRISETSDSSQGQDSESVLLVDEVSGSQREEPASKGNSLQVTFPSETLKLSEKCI
Prostaglandin E2 receptor EP2 subtype (Mus musculus, UniProt Q62053), sequence (Q62053 whole entry): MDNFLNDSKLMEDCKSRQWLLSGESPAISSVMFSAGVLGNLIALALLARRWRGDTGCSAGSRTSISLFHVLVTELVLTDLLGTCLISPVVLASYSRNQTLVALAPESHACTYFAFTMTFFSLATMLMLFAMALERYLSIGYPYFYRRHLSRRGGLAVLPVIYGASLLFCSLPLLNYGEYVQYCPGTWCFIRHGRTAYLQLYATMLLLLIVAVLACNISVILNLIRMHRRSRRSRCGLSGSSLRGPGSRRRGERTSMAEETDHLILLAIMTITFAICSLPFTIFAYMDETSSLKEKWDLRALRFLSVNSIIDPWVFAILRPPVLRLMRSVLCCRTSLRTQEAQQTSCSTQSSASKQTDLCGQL
Prostaglandin E2 receptor EP2 subtype (Rattus norvegicus, UniProt Q62928), sequence (Q62928 whole entry): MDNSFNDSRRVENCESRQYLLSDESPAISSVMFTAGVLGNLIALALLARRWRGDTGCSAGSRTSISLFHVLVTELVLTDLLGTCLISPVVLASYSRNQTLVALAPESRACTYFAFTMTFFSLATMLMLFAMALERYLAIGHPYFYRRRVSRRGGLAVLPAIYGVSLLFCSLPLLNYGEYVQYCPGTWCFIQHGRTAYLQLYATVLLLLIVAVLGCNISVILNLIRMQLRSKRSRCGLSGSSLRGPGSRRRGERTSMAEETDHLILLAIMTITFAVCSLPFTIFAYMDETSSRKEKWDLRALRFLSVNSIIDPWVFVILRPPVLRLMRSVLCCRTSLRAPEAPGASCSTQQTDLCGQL

Usually EC50 stands for the concentration needed to bring the measured effect to its halfway point. One may read the Ki as a dissociation constant, usually derived from enzyme kinetics or from competition with a known ligand. High values mean a looser hold on the target, low ones a stronger hold on the target. Regarding `O=C(O)CCCSCCN1C(=O)CC[C@@H]1/C=C/[C@@H](O)Cc1cccc(OCc2ccncc2)c1`, the EC50 in assay [1] worked out at 0.046 µM. The Ki in assay [2] was more than 10 µM; in assay [3] it was more than 10 µM; in assay [4] it was more than 10 µM; in assay [5] it was 0.028 µM.

For `Cc1cccc2oc(-c3cccc(C[C@H](O)/C=C/[C@H]4CCC(=O)N4CCSc4nc(C(=O)O)cs4)c3)nc12`, the values for the EC50 in assay [1] and in assay [6] were 0.028 µM and 8.5 µM, respectively. Besides, the Ki was 7.7 µM in assay [2], more than 10 µM in assay [3], 0.022 µM in assay [4] and 0.00021 µM in assay [5].

With `Cc1cccc(C[C@H](O)/C=C/[C@H]2CCC(=O)N2CCSCCCC(=O)O)c1`, the concentration giving a half-maximal response (EC50) in assay [1] came to 0.0057 µM.

With `O=C(O)CCCSCCN1C(=O)CC[C@@H]1/C=C/[C@@H](O)Cc1cccc(-c2nc3ccccc3o2)c1`, in assay [1], the EC50 is 0.013 µM. For the same compound, the inhibition constant (Ki) in assay [2] was 5 µM; in assay [3], more than 10 µM; in assay [4], 1.7 µM; in assay [5], 0.0002 µM.

As to `O=C(O)CCCSCCN1C(=O)CC[C@@H]1/C=C/[C@@H](O)Cc1cccc(OCc2ccccn2)c1`, the EC50 in assay [1] turned out to be 0.00061 µM. Further, the Ki in assay [2] is more than 10 µM; in assay [3] it was more than 10 µM; in assay [4], more than 10 µM; in assay [5], 0.00089 µM.

As to `O=C(O)CCCSCCN1C(=O)CC[C@@H]1/C=C/[C@@H](O)Cc1cccc(OCc2cccnc2)c1`, the EC50 in assay [1] came to 0.019 µM. Also, the Ki in assay [2] was more than 10 µM; in assay [3], more than 10 µM; in assay [4], more than 10 µM; in assay [5], 0.0047 µM.

As for `O=C(O)CCCSCCN1C(=O)CC[C@@H]1/C=C/[C@@H](O)Cc1cccc(-c2ccccc2)c1`, in assay [1], the concentration for a half-maximal effect (EC50) turned out to be 0.052 µM. In addition, the Ki in assay [2] is more than 10 µM; in assay [3], more than 10 µM; in assay [4] it was more than 10 µM; in assay [5], 0.0011 µM.

With `Cc1ccc(-c2cccc(C[C@H](O)/C=C/[C@H]3CCC(=O)N3CCSc3nc(C(=O)O)cs3)c2)cc1`, the values for the EC50 in assay [1] and in assay [6] were 0.015 µM and 0.38 µM, respectively. Further, the Ki in assay [2] is 6.1 µM; in assay [3], more than 10 µM; in assay [4] it was 0.002 µM; in assay [5] it was 0.00043 µM.

Turning to `O=C(O)c1csc(SCCN2C(=O)CC[C@@H]2/C=C/[C@@H](O)Cc2cccc(-c3nc4cc(Cl)ccc4s3)c2)n1`, the EC50 was 0.0097 µM in assay [1] and more than 10 µM in assay [6]. Moreover, the Ki in assay [2] is 0.68 µM; in assay [3] it was more than 10 µM; in assay [4], 0.022 µM; in assay [5] it was 0.00025 µM.

As for `Cc1ccc(-c2cccc(C[C@H](O)/C=C/[C@H]3CCC(=O)N3CCSc3nc(C(=O)O)cs3)c2)c(C)c1`, the EC50 was 0.16 µM in assay [1] and more than 10 µM in assay [6]. In addition, the Ki in assay [2] is 2.4 µM; in assay [3], more than 10 µM; in assay [4] it was 0.023 µM; in assay [5], 0.0035 µM.

In the case of `O=C(O)CCCSCCN1C(=O)CC[C@@H]1/C=C/[C@@H](O)Cc1cccc(N2Cc3ccccc3C2)c1`, the EC50 in assay [1] came to 0.028 µM. The Ki in assay [2] is 7.1 µM; in assay [3], more than 10 µM; in assay [4] it was more than 10 µM; in assay [5], 0.0044 µM.

As for `O=C(O)c1csc(SCCN2C(=O)CC[C@@H]2/C=C/[C@@H](O)Cc2cccc(-c3nc4ccccc4s3)c2)n1`, the EC50 was determined as 0.013 µM in assay [1] and 2.7 µM in assay [6]. Moreover, the Ki is 8 µM in assay [2], more than 10 µM in assay [3], 0.015 µM in assay [4] and 0.00019 µM in assay [5].

Consider `O=C(O)CCCSCCN1C(=O)CC[C@@H]1/C=C/[C@@H](O)Cc1cccc(-c2ccc3ccccc3c2)c1`, for which the EC50 in assay [1] worked out at 0.096 µM. For the same compound, the Ki was more than 10 µM in assay [2], more than 10 µM in assay [3], 2.1 µM in assay [4] and 0.0006 µM in assay [5].

For the compound `O=C(O)c1csc(SCCN2C(=O)CC[C@@H]2/C=C/[C@@H](O)Cc2cccc(-c3nc4ccccc4o3)c2)n1`, the EC50 in assay [1] was 0.0022 µM; in assay [6], 1.6 µM. In addition, the Ki in assay [2] was more than 10 µM; in assay [3], more than 10 µM; in assay [4], 0.028 µM; in assay [5], 0.00012 µM.

Take `Cc1cc(C)c2oc(-c3cccc(C[C@H](O)/C=C/[C@H]4CCC(=O)N4CCSc4nc(C(=O)O)cs4)c3)nc2c1`: the EC50 in assay [1] is 0.0077 µM; in assay [6] it was more than 10 µM. Also, the Ki is 3.2 µM in assay [2], more than 10 µM in assay [3], 0.024 µM in assay [4] and 0.00015 µM in assay [5].

On to `O=C(O)CCCSCCN1C(=O)CC[C@@H]1/C=C/[C@@H](O)Cc1cccc(-c2ccc3[nH]ccc3c2)c1`, for which the EC50 in assay [1] amounted to 0.085 µM. For the same compound, the inhibition constant (Ki) in assay [2] was more than 10 µM; in assay [3], more than 10 µM; in assay [4], 3.5 µM; in assay [5] it was 0.00028 µM.

With `COc1ccc(-c2cccc(C[C@H](O)/C=C/[C@H]3CCC(=O)N3CCSc3nc(C(=O)O)cs3)c2)cc1`, the EC50 in assay [1] was 0.015 µM; in assay [6], 4.6 µM. Further, the Ki in assay [2] was 5.4 µM; in assay [3], more than 10 µM; in assay [4], 0.0092 µM; in assay [5] it was 0.0017 µM.

As to `O=C(O)CCCSCCN1C(=O)CC[C@@H]1/C=C/[C@@H](O)Cc1cccc(-c2ccccn2)c1`, in assay [1], the EC50 came to 0.086 µM. In addition, the Ki in assay [2] is more than 10 µM; in assay [3] it was more than 10 µM; in assay [4], 6.1 µM; in assay [5] it was 0.0048 µM.

As for `Cc1ccc(-c2cccc(C[C@H](O)/C=C/[C@H]3CCC(=O)N3CCSc3nc(C(=O)O)cs3)c2)cc1C`, the EC50 is 0.021 µM in assay [1] and 1.4 µM in assay [6]. Further, the Ki in assay [2] was 2.5 µM; in assay [3], more than 10 µM; in assay [4], 0.0015 µM; in assay [5] it was 0.00035 µM.

Turning to `O=C(O)CCCSCCN1C(=O)CC[C@@H]1/C=C/[C@@H](O)Cc1cccc(-c2nc3ccccc3s2)c1`, the EC50 in assay [1] was 0.0032 µM. Also, the Ki in assay [2] is more than 10 µM; in assay [3], more than 10 µM; in assay [4] it was 0.72 µM; in assay [5] it was 0.00036 µM.

For `O=C(O)c1csc(SCCN2C(=O)CC[C@@H]2/C=C/[C@@H](O)Cc2cccc(-c3nc4cc(Cl)ccc4o3)c2)n1`, the EC50 in assay [1] is 0.0049 µM; in assay [6], more than 10 µM. Besides, the Ki in assay [2] was 0.65 µM; in assay [3], more than 10 µM; in assay [4] it was 0.067 µM; in assay [5] it was 0.0002 µM.
